Source: ChEMBL document CHEMBL4673370, “Modifications at C(5) of 2-(2-Pyrrolidinyl)-Substituted 1,4-Benzodioxane Elicit Potent α4β2 Nicotinic Acetylcholine Receptor Partial Agonism with High Selectivity over the α3β4 Subtype” (J Med Chem, 2020)

Columns and labels:
[1] = target: T1, Neuronal acetylcholine receptor; alpha3/beta4 (Homo sapiens, UniProt P30926+P32297); assay: Displacement of [3H]-epibatidine from human alpha3beta4 transfected in HEK293 cell membranes preincubated for 5 mins followed by [3H]-epibatidine addition and measured after overnight incubation by liquid scintillation beta counter analysis; parameters: species or system Membrane
T1 sequence (P30926 whole entry): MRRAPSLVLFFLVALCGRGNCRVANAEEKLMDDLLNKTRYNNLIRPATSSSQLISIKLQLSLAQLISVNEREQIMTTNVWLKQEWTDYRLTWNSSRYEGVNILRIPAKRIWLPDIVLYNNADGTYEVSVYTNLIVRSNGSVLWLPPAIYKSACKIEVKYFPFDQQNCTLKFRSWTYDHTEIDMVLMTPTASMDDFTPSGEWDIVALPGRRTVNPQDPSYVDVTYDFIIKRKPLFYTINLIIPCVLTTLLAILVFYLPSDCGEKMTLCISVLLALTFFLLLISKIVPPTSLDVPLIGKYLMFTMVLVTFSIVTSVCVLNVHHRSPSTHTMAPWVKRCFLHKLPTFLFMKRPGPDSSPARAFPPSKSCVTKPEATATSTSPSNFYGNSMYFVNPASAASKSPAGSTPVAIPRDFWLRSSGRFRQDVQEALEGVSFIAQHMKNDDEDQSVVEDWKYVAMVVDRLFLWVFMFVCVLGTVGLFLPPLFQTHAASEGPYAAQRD
T1 sequence (P32297 whole entry): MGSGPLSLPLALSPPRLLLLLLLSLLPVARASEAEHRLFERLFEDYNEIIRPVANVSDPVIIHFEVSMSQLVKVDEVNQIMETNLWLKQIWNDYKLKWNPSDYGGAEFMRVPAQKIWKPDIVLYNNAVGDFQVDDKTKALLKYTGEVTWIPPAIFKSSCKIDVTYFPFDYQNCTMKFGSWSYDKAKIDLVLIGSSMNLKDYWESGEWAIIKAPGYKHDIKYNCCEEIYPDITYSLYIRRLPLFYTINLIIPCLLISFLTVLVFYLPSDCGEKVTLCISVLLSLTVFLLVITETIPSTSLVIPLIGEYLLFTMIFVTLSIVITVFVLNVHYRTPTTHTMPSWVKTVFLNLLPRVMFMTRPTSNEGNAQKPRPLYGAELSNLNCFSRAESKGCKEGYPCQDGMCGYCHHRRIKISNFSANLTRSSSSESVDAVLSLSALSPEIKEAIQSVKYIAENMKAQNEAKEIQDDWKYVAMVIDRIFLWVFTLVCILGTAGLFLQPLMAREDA
In short: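 Membranes (rat cerebral cortex for α4β2; HEK cells stably transfected with human α3β4) were pre-exposed to rising compound concentrations for 5 min. They were then incubated overnight at 4 °C with [3H]epibatidine (0.1 nM for α4β2, 0.25 nM for α3β4). Samples were filtered on PEI-soaked GFC filters and counted by β scintillation. Nonspecific binding was set with 100 nM epibatidine.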

[2] = target: Neuronal acetylcholine receptor subunit alpha-7 (Rattus norvegicus, UniProt Q05941); assay: Displacement of [125I]alpha-bungarotoxin from alpha7nAChR in rat hippocampus membranes preincubated for 5 mins followed by [125I]alpha-bungarotoxin addition and measured after overnight incubation by liquid scintillation beta counter analysis; assay type: cell membranes, Membrane
Chain of Neuronal acetylcholine receptor subunit alpha-7 (Q05941 whole entry): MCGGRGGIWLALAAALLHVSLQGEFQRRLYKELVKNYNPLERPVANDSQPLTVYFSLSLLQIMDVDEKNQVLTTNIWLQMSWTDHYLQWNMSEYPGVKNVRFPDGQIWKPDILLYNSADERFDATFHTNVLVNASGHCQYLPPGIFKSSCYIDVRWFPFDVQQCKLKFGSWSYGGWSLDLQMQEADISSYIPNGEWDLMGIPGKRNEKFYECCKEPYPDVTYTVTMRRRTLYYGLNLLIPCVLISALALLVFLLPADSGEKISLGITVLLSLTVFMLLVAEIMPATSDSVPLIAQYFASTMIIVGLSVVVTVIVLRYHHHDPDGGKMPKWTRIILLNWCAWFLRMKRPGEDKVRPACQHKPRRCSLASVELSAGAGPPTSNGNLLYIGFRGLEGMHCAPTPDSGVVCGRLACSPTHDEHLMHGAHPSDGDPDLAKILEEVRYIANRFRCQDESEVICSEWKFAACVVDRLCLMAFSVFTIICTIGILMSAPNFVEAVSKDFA

[3] = target: Neuronal acetylcholine receptor; alpha4/beta2 (Rattus norvegicus, UniProt P09483+P12390); assay: Displacement of [3H]-Epibatidine from alpha4beta2 nAChR in rat cerebral cortex membrane preincubated for 5 mins followed by [3H]-Epibatidine addition and measured after overnight incubation by liquid scintillation beta counter analysis; assay type: cell membranes
Chain of Neuronal acetylcholine receptor; alpha4/beta2 (Rattus norvegicus, UniProt P09483+P12390) (P09483 whole entry): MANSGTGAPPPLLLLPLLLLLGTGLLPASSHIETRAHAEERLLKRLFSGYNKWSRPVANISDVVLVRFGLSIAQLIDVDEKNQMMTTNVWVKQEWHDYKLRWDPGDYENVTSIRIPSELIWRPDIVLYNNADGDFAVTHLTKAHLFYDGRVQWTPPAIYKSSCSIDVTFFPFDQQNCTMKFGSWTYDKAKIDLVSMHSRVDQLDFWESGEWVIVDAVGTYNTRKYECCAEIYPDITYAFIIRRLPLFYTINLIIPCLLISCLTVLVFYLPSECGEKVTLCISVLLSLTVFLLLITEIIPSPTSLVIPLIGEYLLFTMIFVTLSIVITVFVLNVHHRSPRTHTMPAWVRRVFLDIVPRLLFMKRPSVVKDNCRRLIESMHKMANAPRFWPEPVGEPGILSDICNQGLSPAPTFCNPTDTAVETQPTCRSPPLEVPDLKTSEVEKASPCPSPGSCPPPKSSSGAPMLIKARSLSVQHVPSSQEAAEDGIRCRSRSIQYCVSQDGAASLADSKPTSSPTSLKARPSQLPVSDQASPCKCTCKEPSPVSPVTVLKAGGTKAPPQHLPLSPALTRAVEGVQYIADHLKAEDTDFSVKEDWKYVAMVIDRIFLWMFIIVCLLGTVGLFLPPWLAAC
Chain of Neuronal acetylcholine receptor; alpha4/beta2 (Rattus norvegicus, UniProt P09483+P12390) (P12390 whole entry): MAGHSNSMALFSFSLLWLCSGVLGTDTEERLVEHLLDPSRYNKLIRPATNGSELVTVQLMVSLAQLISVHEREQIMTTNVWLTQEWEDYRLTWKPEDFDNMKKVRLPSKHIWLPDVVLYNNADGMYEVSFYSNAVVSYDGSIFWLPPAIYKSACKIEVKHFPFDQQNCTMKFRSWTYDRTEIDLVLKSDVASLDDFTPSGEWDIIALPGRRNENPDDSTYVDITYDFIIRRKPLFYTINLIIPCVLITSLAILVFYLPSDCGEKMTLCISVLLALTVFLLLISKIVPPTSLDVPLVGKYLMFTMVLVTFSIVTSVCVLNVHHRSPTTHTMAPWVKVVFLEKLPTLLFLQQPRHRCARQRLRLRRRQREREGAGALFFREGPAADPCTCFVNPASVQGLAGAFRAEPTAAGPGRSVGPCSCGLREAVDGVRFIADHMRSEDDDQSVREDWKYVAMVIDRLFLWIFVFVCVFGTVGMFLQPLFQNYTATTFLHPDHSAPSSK
In short: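 Membranes (rat cerebral cortex for α4β2; HEK cells stably transfected with human α3β4) were pre-exposed to rising compound concentrations for 5 min. Samples were filtered on PEI-soaked GFC filters and counted by β scintillation. Nonspecific binding was set with 100 nM epibatidine.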

[4] = target: T2, Neuronal acetylcholine receptor; alpha4/beta2 (Homo sapiens, UniProt P17787+P43681); assay: Displacement of [3H]-epibatidine from wild type human alpha4beta2 nAChR transfected in human Hela cell membranes preincubated for 5 mins followed by [3H]-epibatidine addition and measured after overnight incubation by liquid scintillation beta counter analysis
T2 sequence (P17787 whole entry): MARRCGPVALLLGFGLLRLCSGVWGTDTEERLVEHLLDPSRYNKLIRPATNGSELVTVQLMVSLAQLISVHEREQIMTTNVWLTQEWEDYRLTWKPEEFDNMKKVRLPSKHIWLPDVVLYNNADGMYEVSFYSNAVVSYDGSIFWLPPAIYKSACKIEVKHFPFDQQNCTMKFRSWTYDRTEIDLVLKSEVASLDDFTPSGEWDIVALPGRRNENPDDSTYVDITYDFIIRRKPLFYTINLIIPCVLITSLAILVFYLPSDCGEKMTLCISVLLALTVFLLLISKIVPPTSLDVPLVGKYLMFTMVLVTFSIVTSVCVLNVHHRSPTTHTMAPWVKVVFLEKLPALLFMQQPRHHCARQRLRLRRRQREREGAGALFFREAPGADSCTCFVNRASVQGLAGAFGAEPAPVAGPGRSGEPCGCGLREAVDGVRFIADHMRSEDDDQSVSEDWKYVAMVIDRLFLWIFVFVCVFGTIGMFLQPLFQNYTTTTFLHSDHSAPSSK
T2 sequence (P43681 whole entry): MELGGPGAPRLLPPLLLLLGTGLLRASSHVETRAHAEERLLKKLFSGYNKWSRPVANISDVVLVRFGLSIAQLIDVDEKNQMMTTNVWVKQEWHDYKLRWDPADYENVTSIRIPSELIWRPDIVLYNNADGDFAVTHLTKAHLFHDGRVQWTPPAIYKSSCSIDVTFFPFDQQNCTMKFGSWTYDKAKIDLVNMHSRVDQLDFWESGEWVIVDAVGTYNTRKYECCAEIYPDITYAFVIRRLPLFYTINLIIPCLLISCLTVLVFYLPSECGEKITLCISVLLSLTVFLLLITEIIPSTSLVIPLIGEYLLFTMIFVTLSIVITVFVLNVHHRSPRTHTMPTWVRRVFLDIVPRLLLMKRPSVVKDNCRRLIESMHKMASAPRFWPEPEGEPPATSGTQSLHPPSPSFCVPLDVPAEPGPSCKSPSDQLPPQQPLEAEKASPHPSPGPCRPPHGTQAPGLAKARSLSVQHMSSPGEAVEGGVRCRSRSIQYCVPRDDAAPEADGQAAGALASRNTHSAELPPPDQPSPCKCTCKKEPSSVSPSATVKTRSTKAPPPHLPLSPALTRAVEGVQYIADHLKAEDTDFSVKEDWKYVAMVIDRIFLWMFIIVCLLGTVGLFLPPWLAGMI
In short: (§1)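 HeLa cells were transiently transfected (JetPEI) with 7.5 μg each of α4 and β2 (wild-type or mutant) cDNA and harvested after 24 h. Membranes were pre-exposed to compounds for 5 min, then incubated overnight at 4 °C with 0.1 nM [3H]epibatidine, filtered and counted by β scintillation. Ki came from the Cheng–Prusoff equation, three independent experiments in duplicate.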

[5] = Agonist activity at human alpha4beta2 S108A mutant transfected in rat GH4-C1 cells at holding potential of -70 mV by whole cell patch clamp electrophysiology method; assay type: cell-based
In short: (§2)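 GH4C1 cells were transiently transfected by magnetofection with 0.5 μg of each human subunit cDNA (wild-type or S108A α4β2; α3β4). Whole-cell currents were recorded in HEPES-buffered saline at pH 7.3, with CsCl/BAPTA pipettes and fast perfusion of agonist. Concentrations were applied sequentially, and peak currents were normalized to 100 μM ACh on the same cell. EC50, Imax and Hill coefficient came from a Hill-equation fit.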

[6] = tested on: GH4-C1; assay: Agonist activity at human alpha4beta2 S108A mutant transfected in rat GH4-C1 cells assessed as maximum response at holding potential of -70 mV by whole cell patch clamp electrophysiology method relative to ACh; assay type: cell-based; in short: as §2
[7] = target: T2, Neuronal acetylcholine receptor; alpha4/beta2; assay: Agonist activity at wild type human alpha4beta2 transfected in rat GH4-C1 cells at holding potential of -70 mV by whole cell patch clamp electrophysiology method; assay type: cell-based; in short: as §2
[8] = Selectivity index, ratio of Ki for displacement of [3H]-Epibatidine from wild type human alpha4beta2 nAChR transfected in Hela cell membrane to Ki for displacement of [3H]-Epibatidine from human alpha4beta2 nAChR S108A mutant transfected in Hela cell membrane; assay type: cell membranes; in short: as §1
[9] = Displacement of [3H]-epibatidine from human alpha4beta2 nAChR S108A mutant transfected in human Hela cell membranes preincubated for 5 mins followed by [3H]-Epibatidine addition and measured after overnight incubation by liquid scintillation beta counter analysis; in short: as §1
[10] = target: T1, Neuronal acetylcholine receptor; alpha3/beta4; assay: Partial agonist activity at human alpha3beta4 transfected in rat GH4-C1 cells at holding potential of -70 mV by whole cell patch clamp electrophysiology method; assay type: cell-based; in short: as §2
[11] = target: T2, Neuronal acetylcholine receptor; alpha4/beta2; assay: Partial agonist activity at human alpha4beta2 transfected in rat GH4-C1 cells at holding potential of -70 mV by whole cell patch clamp electrophysiology method; assay type: cell-based; in short: as §2
[12] = target: T2, Neuronal acetylcholine receptor; alpha4/beta2; assay: Partial agonist activity at human alpha4beta2 transfected in rat GH4-C1 cells assessed as maximum response at holding potential of -70 mV by whole cell patch clamp electrophysiology method relative to ACh; assay type: cell-based; in short: as §2
[13] = target: T1, Neuronal acetylcholine receptor; alpha3/beta4; assay: Partial agonist activity at human alpha3beta4 transfected in rat GH4-C1 cells assessed as maximum response at holding potential of -70 mV by whole cell patch clamp electrophysiology method relative to ACh; assay type: cell-based; in short: as §2
[14] = target: T2, Neuronal acetylcholine receptor; alpha4/beta2; assay: Partial agonist activity at wild type human alpha4beta2 transfected in rat GH4-C1 cells assessed as maximum response at holding potential of -70 mV by whole cell patch clamp electrophysiology method relative to ACh; assay type: cell-based; in short: as §2
[15] = target: T1, Neuronal acetylcholine receptor; alpha3/beta4; assay: Antagonist activity at human alpha3beta4 transfected in rat GH4-C1 cells assessed as inhibition of ACh-induced response at holding potential of -70 mV by whole cell patch clamp electrophysiology method; assay type: cell-based

CN1CCC[C@H]1[C@H]1COc2cc(-c3ccccc3)ccc2O1
Ki [1]: 5.8 µM
Ki [2]: 2.1 µM
Ki [3]: 92 µM

CN1CCC[C@H]1[C@@H]1COc2ccc([N+](=O)[O-])cc2O1
Ki [1]: 4.5 µM
Ki [2]: 10.4 µM
Ki [3]: 14 µM

CN1CCC[C@H]1[C@H]1COc2c(cccc2[N+](=O)[O-])O1
Ki [1]: 6.7 µM
Ki [3]: 0.335 µM

CN(C)c1ccc2c(c1)O[C@H]([C@@H]1CCCN1C)CO2
Ki [1]: 2.2 µM
Ki [3]: 147 µM

CN1CCC[C@H]1[C@@H]1COc2cc([N+](=O)[O-])ccc2O1
Ki [1]: 15 µM
Ki [2]: 31.5 µM
Ki [3]: 46 µM

CN1CCC[C@H]1[C@@H]1COc2cc(N)ccc2O1
Ki [1]: 3.5 µM
Ki [3]: 86 µM

CN1CCC[C@H]1[C@H]1COc2cc([N+](=O)[O-])ccc2O1
Ki [1]: 4.8 µM
Ki [2]: 13.5 µM
Ki [3]: > 100 µM

CN1CCC[C@H]1[C@@H]1COc2ccc(O)cc2O1
Ki [4]: 0.0067 µM
EC50 [5]: 3.8 µM
Imax [6]: 29%
EC50 [7]: 3.8 µM
Ratio Ki [8]: 5.6
Ki [9]: 0.0012 µM

CC(=O)Nc1ccc2c(c1)O[C@@H]([C@@H]1CCCN1C)CO2
Ki [1]: 8.7 µM
Ki [3]: 46 µM

CN1CCC[C@H]1[C@H]1COc2ccc([N+](=O)[O-])cc2O1
Ki [1]: 2.1 µM
Ki [2]: 42.2 µM
Ki [3]: 33 µM

CN1CCC[C@H]1[C@@H]1COc2cc(O)ccc2O1
Ki [1]: 1.9 µM
Ki [2]: 26.8 µM
Ki [3]: 50 µM

CN1CCC[C@H]1[C@@H]1COc2c(N)cccc2O1
Ki [1]: 3.9 µM
Ki [2]: 109 µM
Ki [3]: 7.1 µM

CN1CCC[C@H]1[C@H]1COc2ccc(O)cc2O1
Ki [1]: 0.7 µM

CN1CCC[C@H]1[C@H]1COc2cc(N)ccc2O1
Ki [1]: 8.6 µM
Ki [2]: > 10 µM
Ki [3]: 74 µM

CN1CCC[C@H]1[C@H]1COc2cc(O)ccc2O1
Ki [1]: 6 µM
Ki [2]: 10.5 µM
Ki [3]: 71 µM

CC(=O)Nc1ccc2c(c1)O[C@H]([C@@H]1CCCN1C)CO2
Ki [1]: 1.9 µM
Ki [2]: > 10 µM
Ki [3]: 6.5 µM

CN1CCC[C@H]1[C@H]1COc2ccc(N)cc2O1
Ki [1]: 0.18 µM
Ki [2]: 19.1 µM
Ki [3]: 0.14 µM

CN1CCC[C@H]1[C@@H]1COc2ccccc2O1
Ki [4]: 1.17 µM
Ratio Ki [8]: 1.29
Ki [9]: 0.912 µM

CN1CCC[C@H]1[C@@H]1COc2c(O)cccc2O1
Ki [1]: 3.9 µM
Ki [3]: 0.55 µM

CN1CCC[C@H]1[C@H]1COc2c(O)cccc2O1
Ki [1]: > 100 µM
Ki [3]: 1.7 µM

CN1CCC[C@H]1[C@@H]1COc2ccc(N)cc2O1
Ki [4]: 0.046 µM
EC50 [10]: 19 µM
Ki [1]: 0.019 µM
Ki [2]: 2.6 µM
EC50 [11]: 14 µM
Ki [3]: 0.022 µM
Imax [12]: 36%
Ratio Ki [8]: 7.7
Imax [13]: 24%
Ki [9]: 0.006 µM

CN(C)c1ccc2c(c1)O[C@@H]([C@@H]1CCCN1C)CO2
Ki [1]: 25 µM
Ki [2]: > 10 µM
Ki [3]: 49 µM

CN1CCC[C@H]1[C@@H]1COc2c(cccc2-c2ccccc2)O1
Ki [1]: 2.7 µM
Ki [2]: 45.5 µM
Ki [3]: 0.64 µM

CN1CCC[C@H]1[C@H]1COc2c(cccc2-c2ccccc2)O1
Ki [1]: 5.3 µM
Ki [2]: 50 µM
Ki [3]: 7.3 µM

CN1CCC[C@H]1[C@@H]1COc2ncccc2O1
Ki [4]: 0.114 µM
EC50 [5]: 2.6 µM
Ki [2]: 89 µM
Imax [6]: 26%
EC50 [7]: 2.6 µM
Imax [14]: 26%
Ki [3]: 0.41 µM
Imax [12]: 24.2%
Ratio Ki [8]: 0.43
Ki [9]: 0.265 µM

CN1CCC[C@H]1[C@@H]1COc2cc(-c3ccccc3)ccc2O1
Ki [1]: 5.4 µM
Ki [2]: 8.1 µM
Ki [3]: 59 µM

CN1CCC[C@H]1[C@H]1COc2c(N)cccc2O1
Ki [4]: 0.373 µM
EC50 [10]: 8.7 µM
EC50 [5]: 2.4 µM
Ki [1]: 13 µM
Ki [2]: 44.5 µM
Imax [6]: 31%
EC50 [7]: 2.4 µM
EC50 [11]: 0.005 µM
Imax [14]: 31%
Ki [3]: 0.131 µM
IC50 [15]: 54.6 µM
Imax [12]: 21.8%
Ratio Ki [8]: 2.4
Imax [13]: 38.2%
Ki [9]: 0.156 µM

CN1CCC[C@H]1[C@@H]1COc2c(cccc2[N+](=O)[O-])O1
Ki [1]: 1.1 µM
Ki [3]: 12.2 µM
